For 29 compounds, IC50 results are on record in ChEMBL document CHEMBL1141960, “Synthesis and evaluation of novel 8,6-fused bicyclic peptidomimetic compounds as interleukin-1beta converting enzyme inhibitors” (Bioorg Med Chem Lett, 2005).

For experiment [1], the target named is T1, Caspase-3 (Homo sapiens, UniProt P42574).
T1 sequence (P42574 whole entry): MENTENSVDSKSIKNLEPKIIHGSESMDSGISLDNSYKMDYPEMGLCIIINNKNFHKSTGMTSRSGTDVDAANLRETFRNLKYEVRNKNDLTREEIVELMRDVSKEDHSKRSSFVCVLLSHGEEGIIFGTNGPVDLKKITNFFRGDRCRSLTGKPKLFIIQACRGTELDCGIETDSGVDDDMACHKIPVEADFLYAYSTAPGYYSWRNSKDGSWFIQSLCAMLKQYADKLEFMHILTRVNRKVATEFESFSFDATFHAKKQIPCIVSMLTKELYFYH
The experiment can be described thus: Inhibitory activity against Caspase 3.

For experiment [2], the target named is T2, Caspase-1 (Homo sapiens, UniProt P29466).
T2 sequence (P29466 whole entry): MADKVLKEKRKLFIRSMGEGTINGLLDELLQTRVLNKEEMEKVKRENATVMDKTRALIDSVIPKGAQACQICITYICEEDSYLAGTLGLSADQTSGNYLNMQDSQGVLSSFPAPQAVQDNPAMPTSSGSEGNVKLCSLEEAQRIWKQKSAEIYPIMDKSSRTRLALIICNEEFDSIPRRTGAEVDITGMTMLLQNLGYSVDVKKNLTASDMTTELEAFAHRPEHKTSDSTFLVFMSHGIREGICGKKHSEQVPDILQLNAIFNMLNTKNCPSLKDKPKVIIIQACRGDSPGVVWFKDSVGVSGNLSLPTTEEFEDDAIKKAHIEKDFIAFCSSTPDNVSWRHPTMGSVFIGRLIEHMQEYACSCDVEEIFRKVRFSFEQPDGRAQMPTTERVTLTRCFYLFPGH
In words: Inhibitory activity against Caspase 1.

The target in experiment [3] is Caspase-8 (Homo sapiens, UniProt Q14790). The experiment can be described thus: Inhibitory activity against Caspase 8.
Chain of Caspase-8 (Q14790 217-374 limits assumed): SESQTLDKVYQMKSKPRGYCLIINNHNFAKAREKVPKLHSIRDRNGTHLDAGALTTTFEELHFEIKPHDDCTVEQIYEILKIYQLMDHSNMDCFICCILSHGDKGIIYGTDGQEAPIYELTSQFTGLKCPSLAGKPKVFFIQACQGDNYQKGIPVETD
Chain of Caspase-8 (Q14790 385-479 limits assumed): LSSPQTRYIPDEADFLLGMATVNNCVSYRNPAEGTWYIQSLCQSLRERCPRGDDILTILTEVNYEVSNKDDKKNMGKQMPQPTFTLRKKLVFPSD
Experiment [4] has as its system THP-1. The experiment can be described thus: Inhibitory activity in THP1 whole cell assay measuring IL1-beta production. It counts as functional, cell-based. The conditions noted are these: Homo sapiens. The method, boiled down:
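Human monocytic THP-1 cells, 2 × 10^6/ml in RPMI 1640, preincubated 15 min with compound added from DMSO solutions (test range 1 nM to 10 μM) or without, then stimulated with LPS 1 μg/ml for 4 h total; cells spun down and IL-1β released into conditioned medium quantified by ELISA.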

In the case of `O=C1C[C@H](NC(=O)[C@@H]2COC[C@@H]3C/C=C\C[C@H](NC(=O)c4cccc(C(F)(F)F)c4)C(=O)N32)C(O)O1` (stereo partly specified), the IC50 (in general, the point on the concentration scale where inhibition reaches its midpoint) in experiment [1] is more than 10000 nM; in experiment [2] it was 9 nM; in experiment [3], 4190 nM; in experiment [4] it was 132 nM.

Turning to `O=C1C[C@H](NC(=O)[C@@H]2CN(C(=O)OCc3ccccc3)C[C@@H]3C/C=C\C[C@H](NC(=O)c4ccccc4)C(=O)N32)C(O)O1` (stereo partly specified), the IC50 in experiment [1] turned out to be 3260 nM; in experiment [2], 1 nM; in experiment [3] it was 13 nM; in experiment [4], 125 nM.

For the compound `O=C1C[C@H](NC(=O)[C@@H]2COC[C@@H]3C/C=C\C[C@H](NC(=O)c4cc5ccccc5s4)C(=O)N32)C(O)O1` (stereo partly specified), the IC50 in experiment [1] was more than 10000 nM; in experiment [2] it was 3 nM; in experiment [3], 1600 nM; in experiment [4], 57 nM.

`CS(=O)(=O)N1C[C@@H]2CCCC[C@H](NC(=O)c3nccc4ccccc34)C(=O)N2[C@H](C(=O)N[C@H]2CC(=O)OC2O)C1` (stereo partly specified): the half-inhibitory concentration (IC50) is more than 10000 nM in experiment [1], 1 nM in experiment [2], 917 nM in experiment [3] and 168 nM in experiment [4].

As for `O=C1C[C@H](NC(=O)[C@@H]2CNC[C@@H]3CCCC[C@H](NC(=O)c4nccc5ccccc45)C(=O)N32)C(O)O1` (stereo partly specified), the half-inhibitory concentration (IC50) in experiment [1] was more than 10000 nM; in experiment [2] it was 1 nM; in experiment [3], 595 nM; in experiment [4] it was 156 nM.

`O=C1C[C@H](NC(=O)[C@@H]2CN(S(=O)(=O)c3ccccc3)C[C@@H]3CCCC[C@H](NC(=O)c4ccc5ccccc5c4)C(=O)N32)C(O)O1` (stereo partly specified): the IC50 was more than 10000 nM in experiment [1], 1 nM in experiment [2], 50 nM in experiment [3] and 153 nM in experiment [4].

Turning to `O=C1C[C@H](NC(=O)[C@@H]2COC[C@@H]3C/C=C\C[C@H](NC(=O)c4ccccc4)C(=O)N32)C(O)O1` (stereo partly specified), the IC50 in experiment [1] is more than 10000 nM; in experiment [2], 130 nM; in experiment [3], 7900 nM.

For the compound `O=C1C[C@H](NC(=O)[C@@H]2COC[C@@H]3C/C=C\C[C@H](NC(=O)c4nccc5ccccc45)C(=O)N32)C(O)O1` (stereo partly specified), the 50% inhibitory concentration (IC50) in experiment [1] was more than 10000 nM; in experiment [2], 3 nM; in experiment [3], 1590 nM; in experiment [4], 182 nM.

Turning to `O=C1C[C@H](NC(=O)[C@@H]2COC[C@@H]3C/C=C\C[C@H](NC(=O)c4ccccc4C(F)(F)F)C(=O)N32)C(O)O1` (stereo partly specified), the IC50 was more than 10000 nM in experiment [1], 50 nM in experiment [2] and 670 nM in experiment [3].

For the compound `O=C1C[C@H](NC(=O)[C@@H]2CNC[C@@H]3CCCC[C@H](NC(=O)c4ccccc4)C(=O)N32)C(O)O1` (stereo partly specified), the IC50 in experiment [1] was more than 10000 nM; in experiment [2] it was 10 nM; in experiment [3] it was 384 nM; in experiment [4], 245 nM.

As for `CS(=O)(=O)N1C[C@@H]2CCCC[C@H](NC(=O)c3ccccc3)C(=O)N2[C@H](C(=O)N[C@H]2CC(=O)OC2O)C1` (stereo partly specified), the IC50 in experiment [1] was more than 10000 nM; in experiment [2], 6 nM; in experiment [3], 384 nM; in experiment [4], 174 nM.

For `O=C1C[C@H](NC(=O)[C@@H]2COC[C@@H]3C/C=C\C[C@H](NC(=O)c4ccccc4Cl)C(=O)N32)C(O)O1` (stereo partly specified), the IC50 in experiment [1] was more than 10000 nM; in experiment [2], 33 nM; in experiment [3], 448 nM.

Consider `O=C1C[C@H](NC(=O)[C@@H]2COC[C@@H]3C/C=C\C[C@H](NC(=O)c4cccc(Cl)c4)C(=O)N32)C(O)O1` (stereo partly specified), for which the IC50 in experiment [1] is more than 10000 nM; in experiment [2], 7 nM; in experiment [3], 1550 nM; in experiment [4], 118 nM.

`O=C1C[C@H](NC(=O)[C@@H]2COC[C@@H]3C/C=C\C[C@H](NC(=O)c4ccc(C(F)(F)F)cc4)C(=O)N32)C(O)O1` (stereo partly specified): the IC50 in experiment [1] was more than 10000 nM; in experiment [2] it was 135 nM; in experiment [3], 6450 nM.

As to `O=C1C[C@H](NC(=O)[C@@H]2CN(C(=O)c3ccccc3)C[C@@H]3CCCC[C@H](NC(=O)c4ccccc4)C(=O)N32)C(O)O1` (stereo partly specified), the IC50 was found to be 8070 nM in experiment [1], 7 nM in experiment [2], 38 nM in experiment [3] and 1420 nM in experiment [4].

In the case of `O=C1C[C@H](NC(=O)[C@@H]2CN(C(=O)Nc3ccccc3)C[C@@H]3CCCC[C@H](NC(=O)c4ccccc4)C(=O)N32)C(O)O1` (stereo partly specified), the IC50 in experiment [1] was more than 10000 nM; in experiment [2], 5 nM; in experiment [3], 601 nM; in experiment [4] it was 1690 nM.

On to `O=C1C[C@H](NC(=O)[C@@H]2COC[C@@H]3C/C=C\C[C@H](NC(=O)c4ccc(Cl)cc4)C(=O)N32)C(O)O1` (stereo partly specified), for which the results for the IC50 in experiment [1], in experiment [2] and in experiment [3] were more than 10000 nM, 74 nM and 3770 nM, respectively.

Take `O=C1C[C@H](NC(=O)[C@@H]2COC[C@@H]3CCCC[C@H](NC(=O)c4ccc5ccccc5c4)C(=O)N32)C(O)O1` (stereo partly specified): the IC50 is more than 10000 nM in experiment [1], 1 nM in experiment [2], 911 nM in experiment [3] and 60 nM in experiment [4].

`O=C1C[C@H](NC(=O)[C@@H]2CN(C(=O)OCc3ccccc3)C[C@@H]3C/C=C\C[C@H](NC(=O)c4ccc5ccccc5c4)C(=O)N32)C(O)O1` (stereo partly specified): the half-inhibitory concentration (IC50) is 4850 nM in experiment [1], 1 nM in experiment [2], 5 nM in experiment [3] and 106 nM in experiment [4].

Regarding `O=C1C[C@H](NC(=O)[C@@H]2CNC[C@@H]3CCCC[C@H](NC(=O)c4ccc5ccccc5c4)C(=O)N32)C(O)O1` (stereo partly specified), the IC50 in experiment [1] was more than 10000 nM; in experiment [2], 1 nM; in experiment [3], 506 nM; in experiment [4] it was 75 nM.

On to `O=C1C[C@H](NC(=O)[C@@H]2CN(S(=O)(=O)c3ccccc3)C[C@@H]3CCCC[C@H](NC(=O)c4ccccc4)C(=O)N32)C(O)O1` (stereo partly specified), for which the IC50 in experiment [1] was more than 10000 nM; in experiment [2], 2 nM; in experiment [3] it was 106 nM; in experiment [4] it was 159 nM.

Take `O=C1C[C@H](NC(=O)[C@@H]2CN(C(=O)OCc3ccccc3)C[C@@H]3C/C=C\C[C@H](NC(=O)c4nccc5ccccc45)C(=O)N32)C(O)O1` (stereo partly specified): the IC50 is more than 10000 nM in experiment [1], 1 nM in experiment [2], 4 nM in experiment [3] and 154 nM in experiment [4].

Take `O=C1C[C@H](NC(=O)[C@@H]2CN(S(=O)(=O)c3ccccc3)C[C@@H]3CCCC[C@H](NC(=O)c4nccc5ccccc45)C(=O)N32)C(O)O1` (stereo partly specified): the IC50 in experiment [1] was more than 10000 nM; in experiment [2] it was 1 nM; in experiment [3] it was 160 nM; in experiment [4], 87 nM.

As to `CN1C[C@@H]2CCCC[C@H](NC(=O)c3ccccc3)C(=O)N2[C@H](C(=O)N[C@H]2CC(=O)OC2O)C1` (stereo partly specified), the IC50 in experiment [1] was more than 10000 nM; in experiment [2] it was 5 nM; in experiment [3], 247 nM; in experiment [4], 1820 nM.

For the compound `CS(=O)(=O)N1C[C@@H]2CCCC[C@H](NC(=O)c3ccc4ccccc4c3)C(=O)N2[C@H](C(=O)N[C@H]2CC(=O)OC2O)C1` (stereo partly specified), the IC50 in experiment [1] is more than 10000 nM; in experiment [2] it was 1 nM; in experiment [3], 283 nM; in experiment [4], 46 nM.

As for `O=C1C[C@H](NC(=O)[C@@H]2COC[C@@H]3C/C=C\C[C@H](NC(=O)c4ccc5ccccc5c4)C(=O)N32)C(O)O1` (stereo partly specified), the IC50 in experiment [1] was more than 10000 nM; in experiment [2], 3 nM; in experiment [3] it was 2590 nM; in experiment [4], 62 nM.

Regarding `O=C1C[C@H](NC(=O)[C@@H]2COC[C@@H]3CCCC[C@H](NC(=O)c4cc5ccccc5s4)C(=O)N32)C(O)O1` (stereo partly specified), the IC50 is more than 10000 nM in experiment [1], 1 nM in experiment [2], 429 nM in experiment [3] and 178 nM in experiment [4].

Regarding `CC(=O)N1C[C@@H]2CCCC[C@H](NC(=O)c3ccccc3)C(=O)N2[C@H](C(=O)N[C@H]2CC(=O)OC2O)C1` (stereo partly specified), the 50% inhibitory concentration (IC50) is more than 10000 nM in experiment [1], 6 nM in experiment [2], 481 nM in experiment [3] and 1260 nM in experiment [4].

For the compound `O=C1C[C@H](NC(=O)[C@@H]2COC[C@@H]3CCCC[C@H](NC(=O)c4nccc5ccccc45)C(=O)N32)C(O)O1` (stereo partly specified), the IC50 is more than 10000 nM in experiment [1], 1 nM in experiment [2], 264 nM in experiment [3] and 101 nM in experiment [4].
